Compound activity (PubChem BioAssay)
ARFGAP1 inh = rat ARFGAP1 inhibition. 360,000 tested, 0.26% active. AID 651572. Arfgap1-stimulated ARF1 GTP hydrolysis, GDP FP detection. Q62848. inhibition, % at 16.5 µM;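 active = inhibition above a per-plate limit, mean inhibition of low control wells plus 3 SD, cut at about 25% in these data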;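 note: 0% = DMSO wells with enzyme and 100% = wells lacking Arfgap1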
Target sequence (Q62848 1-136 limits assumed): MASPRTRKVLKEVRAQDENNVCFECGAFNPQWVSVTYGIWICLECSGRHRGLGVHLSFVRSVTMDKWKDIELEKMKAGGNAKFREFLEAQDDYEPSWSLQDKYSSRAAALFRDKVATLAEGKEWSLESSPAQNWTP
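Material: rat Arfgap1 catalytic domain, aa 1-136; also added: human ARF1(Δ1-17)-GTP substrate; compound dosing: one concentration, 16.5 µM, DMSO 1.26%; incubation: GTP hydrolysis reaction 2 h at 25 °C; measured by: Tracer-displacement fluorescence polarization with EDTA stop, 620/688 nm; evaluation: % inhibition from polarization; repeats: one replicate per compound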
Tn7 DDE FP = DD(E)-Tn7 binding inhibition, primary FP screen; inhibition, % at 8.3 µM; AID 720508; 370,000 tested, 0.13% active; P02675; FP displacement of FITC-Tn7 peptide from fibrin DD(E); 0% = median of compound wells per plate;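 active = inhibition above the mean of compounds falling within the control limits plus 3 SD of them, cut at about 14% in these data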;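 note: 0% = plate median of compound wells and 100% = 10 µM Aha-Tn7 peptide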
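assay system = human clot-derived fibrin DD(E) complex | quantity = Fibrin-DD(E) at 2 µM final | timing = 10 min preincubation, 3 h with tracer, room temperature | signal = fluorescence polarization | measure = percent inhibition | benchmarks = high control wells with 10 µM unlabelled Aha-Tn7 peptide (full inhibition) | replicates = singlicate testing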
DDE Tn6 FP inh = inhibitors of Tn6 peptide binding to human fibrin DD(E) | P02675 | Fibrin DD(E) TRITC-Tn6 fluorescence polarization displacement | inhibition, % at 8.3 µM | 370,000 tested, 0.21% active;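 active = inhibition above a per-campaign cutoff: mean of compounds within control limits plus 3 SD, cut at about 15% in these data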;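 note: 0% = median of all compound wells on the plate and 100% = blocking peptide control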
ASAP1 GAP inh = blocks human ASAP1-stimulated Arf1 GTP hydrolysis. 360,000 tested, 0.19% active. GDP FP detection. inhibition, % at 16.5 µM. AID 624377. Q9ULH1; in the data active = inhibition above about 25%;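 note: 0% = vehicle with enzyme and substrate and 100% = no enzyme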
Target sequence (Q9ULH1 325-724 limits assumed): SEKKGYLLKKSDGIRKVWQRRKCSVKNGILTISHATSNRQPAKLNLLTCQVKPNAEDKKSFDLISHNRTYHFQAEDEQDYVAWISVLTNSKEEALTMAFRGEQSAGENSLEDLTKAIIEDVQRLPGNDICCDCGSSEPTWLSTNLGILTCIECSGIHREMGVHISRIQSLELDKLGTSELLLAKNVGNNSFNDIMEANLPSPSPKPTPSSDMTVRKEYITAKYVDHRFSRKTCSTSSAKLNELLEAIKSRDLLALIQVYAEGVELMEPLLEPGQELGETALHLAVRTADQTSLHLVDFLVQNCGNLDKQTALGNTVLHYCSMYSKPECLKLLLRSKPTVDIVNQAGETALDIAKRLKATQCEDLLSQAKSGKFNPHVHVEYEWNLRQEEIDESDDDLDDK
Starred values were filed as active, the others as inactive; · = no result shown; + = active, no number. A selection: hits, their analogues and other compounds. The true share with any hit is near 0.74%.

SMILES | ARFGAP1 inh | Tn7 DDE FP | DDE Tn6 FP inh | ASAP1 GAP inh
COC(=O)[C@]12C[C@H](CC(=O)NCc3cccs3)C(=O)N(Cc3ccccc3)C1=C[C@H](C1CCCC1)O[C@@H]2C | 3 | 9 | 6 | 14
CC(C)C(Cl)=NOC(=O)Nc1ccc(F)cc1 | -3 | -4 | 20* | 2
CC(C)(C)C1=CC(CC(N)=O)(C(C)(C)C)OC1=O (centres undefined) | 0 | -5 | -6 | 6
CC(=O)Nc1ccc(S(=O)(=O)NCCC(=O)NCCc2ccc(F)cc2)cc1 | -5 | 4 | -11 | 10
CC(=O)NC(Cc1cc(C)ccc1C)C(=O)N1CCN(C(=O)Nc2ccc(C(C)=O)cc2)CC1 (centres undefined) | 0 | 15* | 8 | -3
Cc1ccc(/C=N/NC(=O)c2c(C)nc3ccc(Cl)cn23)cc1 | 6 | 2 | 2 | 8
O=C(N[C@H](Cc1ccccc1)C(=O)NCc1ccco1)[C@H]1O[C@@H](n2ccc(=O)[nH]c2=O)[C@H](O)[C@@H]1O | -5 | -4 | 4 | -9
N#Cc1ccc(CC(=O)c2ccccc2)[nH]c1=O | 5 | -2 | 17* | -2
O=C(COC(=O)Cc1cccs1)Nc1ccc(OC(F)(F)F)cc1 | 3 | 6 | 88* | -13
COc1ccc(C(CNC(=O)c2ccc(S(=O)(=O)N(C)C)cc2)N(C)C)cc1 (centres undefined) | 0 | 2 | -1 | -2
CCN(CC)c1ccc2nc3c4ccccc4c(=O)cc-3oc2c1 | -16 | 5 | 105* | -38
O=C1NC(=O)C2(N1)C(=O)c1cccc3cccc2c13 (centres undefined) | -4 | 4 | 39* | -19
Cc1ccccc1S(=O)(=O)N(C)C[C@H]1OCc2cnnn2CCCC(=O)N([C@H](C)CO)C[C@@H]1C | 3 | 3 | 13 | 2
CCOC(=O)CSc1nc2sc3c(c2c(=O)n1-c1ccccc1)CCN(C(C)C)C3 | 6 | 4 | 19* | -10
Cc1cccc(NC2=C/C(=N/S(=O)(=O)c3cccs3)c3ccccc3C2=O)c1 | 12 | 2 | -1 | 33*
COc1ccccc1/C=N/NC(=O)CN(C1=NS(=O)(=O)c2ccccc21)c1ccccc1 | 40* | 0 | 2 | 8
CC1CCN(S(=O)(=O)c2ccc(NC(=O)Cn3nnc(-c4ccccc4)n3)cc2)CC1 | 8 | -4 | 19* | 4
Oc1ccccc1-c1cc(-c2ccc3c(c2)OCCO3)n[nH]1 | 11 | 4 | -10 | 28*
Cc1c(CC(=O)NCCCO)c(=O)oc2cc3c(cc12)CCC(C)(C)O3 | -4 | -3 | 6 | -1
Cc1cc(Nc2ccccc2)n(-c2ccc(C(=O)O)cc2)n1 | 5 | -3 | -4 | 4
COc1ccc(NC(=O)c2cn(-c3ccccc3)nc2-c2cc3ccccc3o2)cc1 | 10 | 1 | -1 | 29*
C[C@H]1[C@@H](NC(=O)/C=C/c2ccccc2)CC[C@@]23CCCN2C(=O)CCC[C@@H]13 | · | 4 | 8 | ·
CC1CCCCN1c1cc(C#N)c(C#N)cc1[N+](=O)[O-] (centres undefined) | 8 | -2 | -7 | 3
C[C@H](CO)N1C[C@H](C)[C@@H](CN(C)C(=O)Nc2ccc(C(F)(F)F)cc2)Oc2ccc(NC(=O)Nc3ccc(C(F)(F)F)cc3)cc2C1=O | 12 | 0 | 31* | 23
O=C1CC(Nc2ccc3ccccc3c2)C(=O)N1Cc1ccccc1 (centres undefined) | 2 | -8 | -5 | 6
SMILES | ARFGAP1 inh | Tn7 DDE FP | DDE Tn6 FP inh | ASAP1 GAP inh
COc1cccc2c1C(=O)c1c(O)c3c(c(O)c1C2=O)C[C@](O)(C(C)=O)C[C@H]3O[C@@H]1C[C@@H](N)[C@@H](O)[C@@H](C)O1 | 4 | 25* | + | 5
COC(=O)C1=C(C)N(C)C(=NCc2ccc3c(c2)OCO3)NC1c1cccc(F)c1 (centres undefined) | -2 | -6 | 7 | -7
Cc1csc(NC(=O)CSc2nnc(-c3ccncc3)o2)n1 | -6 | 2 | 17* | 1
COc1cc(CCN=Cc2cccc(OC)c2O)c([N+](=O)[O-])cc1OC | 7 | 1 | -1 | 18
Cn1c(=O)c(NCCO)c2c3c(cccc31)C(=O)c1ccccc1-2 | 12 | -8 | 37* | 8
COC(=O)c1cc2c(c3c4ccccc4n(S(=O)(=O)c4ccc(C)cc4)c13)C(=O)N(Cc1ccccc1)C2 | 4 | -4 | 3 | 2
COc1cc(CNCCCN2CCOCC2)ccc1OCC(=O)Nc1cccc(C(F)(F)F)c1 | 9 | 0 | 2 | -8
NN=C1c2ccccc2C(=O)C1C(=O)C(c1ccccc1)c1ccccc1 (centres undefined) | 1 | -4 | 19* | 15
COCCN1C(=O)CSCC1(C)C(=O)Nc1ccc2c(c1)OCCO2 (centres undefined) | -1 | -2 | -4 | -9
COc1ccc(CNS(=O)(=O)c2cc(Br)ccc2Br)c(OC)c1 | -3 | -1 | -1 | -3
COc1cccc(C(=O)n2ccc3ccc(-c4ccc5ccn(C(=O)c6cccc(OC)c6)c5c4)cc32)c1 | · | -2 | -11 | ·
COc1ccc(/C=N/NC(=O)CN(C2=NS(=O)(=O)c3ccccc32)c2ccccc2)cc1 | -8 | -4 | 3 | -9
O=C1CCCC(c2ccccc2)N1 (centres undefined) | 1 | 4 | 2 | -3
CN(C)CCCn1c2c3ccccc3ccc2c2oc(=O)c3ccccc3c21 | -7 | 17* | 8 | -1
CC1=NN(c2ccccc2)C(=O)/C1=C\c1ccc(Oc2ccc([N+](=O)[O-])cc2[N+](=O)[O-])cc1 | 25* | 1 | 8 | 13
C/C(=N\NC(=O)COc1cccc(Cl)c1)c1ccc2c(c1)OCCO2 | -7 | -1 | -3 | -6
COc1cc(/C=N/NC(=O)c2cc(-c3ccccc3)nc3ccccc23)ccc1O | 12 | 3 | 1 | 12
c1cc2cc(-c3c(-c4ccc5c(c4)OCO5)noc3-c3ccsc3)ccc2[nH]1 | 29* | 0 | 2 | 14
C(=C\c1ccccc1)/CSc1nnc(Cc2cccs2)n1-c1ccccc1 | · | 2 | -3 | ·
Nc1ccn([C@@H]2O[C@H](CO)[C@@H](O)[C@@H]2O)c(=O)n1 | -3 | 15* | 16* | 7
O=S(=O)(c1cc(O)ccc1O)c1cccc2c(S(=O)(=O)c3cc(O)ccc3O)cccc12 | 25* | -5 | -7 | 22
COC(=O)[C@]12C[C@H](CC(=O)N3CCC(c4ccccc4)CC3)C(=O)N(Cc3ccc4c(c3)OCO4)C1=C[C@H](COCc1ccccc1)O[C@@H]2C | 3 | -5 | 1 | 1
COc1ccc(Nc2c(-c3cc4ccccc4o3)nc3nc(C)cc(C)n23)cc1 | 5 | 3 | -6 | -3
O=C(O)c1cc(-c2ccc3c(c2)OCCO3)n[nH]1 | 6 | -7 | 1 | 2
CN(CCC#N)c1ccc(/C=C(\C#N)c2ccccn2)cc1 | -1 | 4 | 31* | -3
